Measurements reported in ChEMBL document CHEMBL1140313, “Potent inhibitors of subgenomic hepatitis C virus RNA replication through optimization of indole-N-acetamide allosteric inhibitors of the viral NS5B polymerase” (J Med Chem, 2005).
pEC50, pIC50: −log10 of the molar value.

Assays:
[1] = molecular target: RNA-directed RNA polymerase (Hepacivirus hominis, UniProt O39930); test: Inhibitory activity against by hepatitis C virus NS5B polymerase
In short: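 Purified ΔC55 NS5B polymerase assayed with heterogenic template RNA. IC50 values come from a single experiment or are arithmetic means of multiple experiments, as footnoted; some were measured in duplicate.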

Huh-7 [2] = test: Effective concentration required to inhibit replication of subgenomic HCV RNA in HUH-7 cells in the presence of 10% fetal calf serum; assay type: functional, cell-based; conditions: Homo sapiens
In short: (§1)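 Subgenomic HCV replicon in HUH-7 cells, run in medium with 10% fetal calf serum (a modification of Bartenschlager's method). EC50 was determined only for compounds giving >50% inhibition in an initial screen at a fixed 5 μM. Values are the arithmetic mean ± half-range or standard error of at least two independent determinations, or from a single experiment where noted.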

Huh-7 [3] = test: Effective concentration required to inhibit replication of subgenomic HCV RNA in HUH-7 cells; assay type: functional, cell-based; conditions: Homo sapiens; in short: as §1
[4] = molecular target: T1, pregnane X receptor (PXR, NR1I2) (Homo sapiens, UniProt O75469); test: Inhibition of pregnane X receptor mediated activation of alkaline phosphatase reporter gene at 10 uM; assay type: functional
T1 sequence (O75469 whole entry): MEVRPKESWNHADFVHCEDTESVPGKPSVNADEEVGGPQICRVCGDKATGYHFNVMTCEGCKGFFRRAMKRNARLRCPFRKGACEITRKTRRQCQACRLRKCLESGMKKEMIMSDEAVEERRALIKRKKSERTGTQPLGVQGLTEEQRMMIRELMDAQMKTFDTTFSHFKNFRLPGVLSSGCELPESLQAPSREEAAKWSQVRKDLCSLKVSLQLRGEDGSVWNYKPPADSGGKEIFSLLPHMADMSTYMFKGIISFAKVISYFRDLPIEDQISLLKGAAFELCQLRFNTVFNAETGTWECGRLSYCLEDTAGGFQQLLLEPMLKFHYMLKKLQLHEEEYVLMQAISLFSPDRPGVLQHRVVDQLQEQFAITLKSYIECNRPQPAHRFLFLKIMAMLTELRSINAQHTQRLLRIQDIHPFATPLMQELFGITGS
In short: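 HepG2 cells were cotransfected with a human PXR expression vector and a secreted alkaline phosphatase (SEAP) reporter driven by a synthetic PXR-responsive element. Cells were incubated 48 h with or without test compound, and SEAP activity was read with a commercial detection kit.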

Chain of RNA-directed RNA polymerase (O39930 whole entry): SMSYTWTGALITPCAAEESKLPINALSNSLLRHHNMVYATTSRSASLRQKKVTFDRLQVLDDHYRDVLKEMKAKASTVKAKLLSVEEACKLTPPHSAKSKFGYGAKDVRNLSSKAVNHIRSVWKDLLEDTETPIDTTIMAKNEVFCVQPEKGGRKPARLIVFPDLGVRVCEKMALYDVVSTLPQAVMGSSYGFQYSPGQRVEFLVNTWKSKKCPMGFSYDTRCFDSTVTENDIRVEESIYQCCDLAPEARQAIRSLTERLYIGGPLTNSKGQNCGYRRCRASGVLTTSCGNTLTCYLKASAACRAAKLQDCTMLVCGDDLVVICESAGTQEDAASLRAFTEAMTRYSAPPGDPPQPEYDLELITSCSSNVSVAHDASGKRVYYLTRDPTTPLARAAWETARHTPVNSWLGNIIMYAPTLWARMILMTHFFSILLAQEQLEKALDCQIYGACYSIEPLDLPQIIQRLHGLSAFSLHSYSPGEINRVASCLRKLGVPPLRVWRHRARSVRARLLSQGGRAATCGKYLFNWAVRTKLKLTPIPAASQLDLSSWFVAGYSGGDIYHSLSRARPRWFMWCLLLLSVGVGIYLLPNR

SMILES | pIC50 [1] | pEC50 (Huh-7 [2]) | pEC50 (Huh-7 [3]) | inhibition at 10 µM [4]
CN(C)C1CCN(C(=O)Cn2c(C3=CCCCC3)c(C3CCCCC3)c3ccc(C(=O)O)cc32)CC1 | 7.74 | 6.40 |  | 
CS(=O)(=O)N1CCN(C(=O)Cn2c(-c3ccccc3)c(C3CCCC3)c3ccc(C(=O)O)cc32)CC1 |  |  | < 5.30 | 
CCc1c(C2CCCCC2)c2ccc(C(=O)O)cc2n1CC(=O)N1CCC(N(C)C)CC1 | 6.55 |  |  | 
CN1CCN(C(=O)Cn2c(-c3ccc(Cl)cc3)c(C3CCCCC3)c3ccc(C(=O)O)cc32)CC1 | 7.92 |  | 6.52 | 
O=C(O)c1ccc2c(C3CCCCC3)c(-c3ccc(Cl)cc3)n(CC(=O)N3CCS(=O)(=O)CC3)c2c1 | 7.96 |  | 6.05 | 
CN1CCCC(CN(C)C(=O)Cn2c(-c3ccc(Cl)cc3)c(C3CCCCC3)c3ccc(C(=O)O)cc32)C1 (stereo not given) | 7.92 |  | 6.52 | 92%
CN1CCN(C(=O)Cn2c(-c3ccccc3)c(C3CCCCC3)c3cc(C(=O)O)ccc32)CC1 | 6.35 |  | 5.46 | 
O=C(Cn1c(-c2ccc(Cl)cc2)c(C2CCCCC2)c2ccc(C(=O)O)cc21)NCC1CC1 | 8.10 |  | 5.85 | 
O=C(Cn1c(-c2ccccc2)c(C2CCCCC2)c2cc(C(=O)O)ccc21)NCC1CC1 |  |  | < 5.30 | 
O=C(O)c1ccc2c(C3CCCCC3)c(-c3ccccc3)n(CC(=O)N3CCS(=O)(=O)CC3)c2c1 | 7.37 |  | 5.80 | 
CN(C)C1CCN(C(=O)Cn2c(-c3cccc(F)c3)c(C3CCCCC3)c3ccc(C(=O)O)cc32)CC1 |  |  |  | 10%
CC(C)N(C)C(=O)Cn1c(-c2ccc(Cl)cc2)c(C2CCCCC2)c2ccc(C(=O)O)cc21 | 7.96 |  | 6.05 | 
CN1CCCC(CN(C)C(=O)Cn2c(-c3cccc(F)c3)c(C3CCCCC3)c3ccc(C(=O)O)cc32)C1 (stereo not given) |  |  |  | 72%
CN(C)C(=O)Cn1c(-c2cccc(CN3CCCC(F)(F)C3)c2)c(C2CCCCC2)c2ccc(C(=O)O)cc21 | 7.74 | 6.22 |  | 

Second part, the molecule after the results:

pIC50 [1] | pEC50 (Huh-7 [2]) | pEC50 (Huh-7 [3]) | inhibition at 10 µM [4] | SMILES
7.51 | 6.10 |  |  | CN(C)C(=O)Cn1c(-c2ccoc2)c(C2CCCCC2)c2ccc(C(=O)O)cc21
6.83 | 5.48 |  |  | CN(C)Cc1cccc(-c2c(C3CCCCC3)c3ccc(C(=O)O)cc3n2CC(=O)N(C)C)c1
7.15 |  | 6.15 |  | CN(C)C1CCN(C(=O)Cn2c(-c3ccccc3)c(C3CCCCC3)c3ccc(C(=O)O)cc32)C1 (stereo not given)
7.77 |  | 5.96 |  | CN(C)C(=O)CN(C)C(=O)Cn1c(-c2ccc(Cl)cc2)c(C2CCCCC2)c2ccc(C(=O)O)cc21
 |  | < 5.30 |  | CN(C)C(=O)CN(C)C(=O)Cn1c(-c2ccccc2)c(C2CCCC2)c2ccc(C(=O)O)cc21
7.11 |  | 5.82 |  | CN(C)C1CCN(C(=O)Cn2c(-c3ccccc3)c(C3CCCC3)c3ccc(C(=O)O)cc32)C1 (stereo not given)
 |  | < 5.30 |  | CN1CCCC(CN(C)C(=O)Cn2c(-c3ccccc3)c(C3CCCCC3)c3cc(C(=O)O)ccc32)C1 (stereo not given)
 |  | < 5.30 |  | CN(C)C(=O)CN(C)C(=O)Cn1c(-c2ccccc2)c(C2CCCCC2)c2cc(C(=O)O)ccc21
 | 5.82 |  |  | CN(C)C(=O)Cn1c(-c2ccccc2)c(C2CCCCC2)c2ccc(C(=O)O)cc21
 |  | < 5.30 |  | O=C(Cn1c(-c2ccccc2)c(C2CCCC2)c2ccc(C(=O)O)cc21)NCC1CC1
7.21 |  | 5.80 |  | CC(C)N(C)C(=O)Cn1c(-c2ccccc2)c(C2CCCCC2)c2ccc(C(=O)O)cc21
7.01 |  | 5.72 |  | CN(C)C(=O)CN(C)C(=O)Cn1c(-c2ccccc2)c(C2CCCCC2)c2ccc(C(=O)O)cc21
7.16 | 5.74 |  |  | COc1ccc(-c2c(C3CCCCC3)c3ccc(C(=O)O)cc3n2CC(=O)N(C)C)cn1
